Data taken from ChEMBL document CHEMBL1135860 (Bioorg Med Chem Lett, 2002).

Assays:
[1] = target: T1, 5-hydroxytryptamine receptor 7 (Homo sapiens, UniProt P34969); assay: Binding affinity towards human 5-hydroxytryptamine 7 receptor on HEK293 cells using radioligand [3H]LSD; format: cell-based
Procedure, shortened: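 Competition binding at human 5-HT7 receptor: membranes prepared from HEK293 cells expressing the receptor were incubated with 3H-LSD and a range of test concentrations. Clozapine was the reference standard. Ki values in nM were determined.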

[2] = target: T1, 5-hydroxytryptamine receptor 7; assay: Inhibition (at 1 uM) of radioligand [3H]LSD binding to human 5-hydroxytryptamine 7 receptor on HEK293 cells; format: cell-based
Procedure, shortened: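 Human 5-HT7 binding was run with membranes from HEK293 cells expressing the receptor, incubated with 3H-LSD. Clozapine was the standard. Displacement of radioligand was recorded as percent inhibition at 1 µM.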

[3] = target: D(1A) dopamine receptor (Homo sapiens) (UniProt P21728); assay: Percent inhibition (at 1 uM) against Dopamine receptor D1
Sequence of D(1A) dopamine receptor (Homo sapiens) (P21728 whole entry): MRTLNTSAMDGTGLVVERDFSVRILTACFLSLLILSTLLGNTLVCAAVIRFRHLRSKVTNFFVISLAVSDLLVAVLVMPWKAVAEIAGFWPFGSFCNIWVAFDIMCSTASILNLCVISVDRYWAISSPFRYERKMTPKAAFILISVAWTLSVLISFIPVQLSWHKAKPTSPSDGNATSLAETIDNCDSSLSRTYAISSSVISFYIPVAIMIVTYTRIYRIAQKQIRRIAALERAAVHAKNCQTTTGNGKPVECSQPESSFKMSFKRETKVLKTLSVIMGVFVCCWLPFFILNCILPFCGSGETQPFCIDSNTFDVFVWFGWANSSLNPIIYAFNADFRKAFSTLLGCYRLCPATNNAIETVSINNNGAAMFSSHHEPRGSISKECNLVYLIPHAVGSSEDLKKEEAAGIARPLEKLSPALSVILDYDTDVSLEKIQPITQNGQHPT

[4] = target: T2, D(4) dopamine receptor (Homo sapiens) (UniProt P21917); assay: Percent inhibition (at 1 uM) against Dopamine receptor D4
T2 sequence (whole entry): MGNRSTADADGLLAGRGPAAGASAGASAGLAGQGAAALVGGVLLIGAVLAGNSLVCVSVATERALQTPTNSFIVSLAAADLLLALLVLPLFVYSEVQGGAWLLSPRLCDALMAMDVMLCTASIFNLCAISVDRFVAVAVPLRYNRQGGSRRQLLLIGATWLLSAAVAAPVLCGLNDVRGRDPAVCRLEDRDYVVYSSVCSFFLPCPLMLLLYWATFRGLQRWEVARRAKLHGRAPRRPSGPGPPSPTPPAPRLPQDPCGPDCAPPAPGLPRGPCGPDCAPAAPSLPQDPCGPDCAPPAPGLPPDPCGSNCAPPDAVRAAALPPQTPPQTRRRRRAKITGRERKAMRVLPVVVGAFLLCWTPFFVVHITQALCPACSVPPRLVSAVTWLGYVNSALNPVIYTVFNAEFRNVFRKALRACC

[5] = target: Muscarinic acetylcholine receptors; M1 & M2 (Homo sapiens) (UniProt P11229+P08172); assay: Percent inhibition (at 1 uM) against Muscarinic acetylcholine receptor M1- Muscarinic acetylcholine receptor M2; format: protein assay
[6] = target: T3, 5-hydroxytryptamine receptor 1F (Homo sapiens) (UniProt P30939); assay: Percent inhibition (at 1 uM) against 5-hydroxytryptamine 1F receptor
T3 sequence (whole entry): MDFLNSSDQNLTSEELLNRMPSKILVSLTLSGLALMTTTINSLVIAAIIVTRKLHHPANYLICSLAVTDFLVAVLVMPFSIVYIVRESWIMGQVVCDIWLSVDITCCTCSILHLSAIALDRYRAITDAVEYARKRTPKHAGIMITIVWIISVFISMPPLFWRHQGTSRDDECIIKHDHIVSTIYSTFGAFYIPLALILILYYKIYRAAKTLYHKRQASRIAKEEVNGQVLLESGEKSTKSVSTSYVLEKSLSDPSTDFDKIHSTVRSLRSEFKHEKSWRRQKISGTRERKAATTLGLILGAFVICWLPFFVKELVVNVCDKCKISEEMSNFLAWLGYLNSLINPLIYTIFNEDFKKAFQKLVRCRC

[7] = target: D(3) dopamine receptor (Homo sapiens) (UniProt P35462); assay: Percent inhibition (at 1 uM) against Dopamine receptor D3
Sequence of D(3) dopamine receptor (Homo sapiens) (P35462 whole entry): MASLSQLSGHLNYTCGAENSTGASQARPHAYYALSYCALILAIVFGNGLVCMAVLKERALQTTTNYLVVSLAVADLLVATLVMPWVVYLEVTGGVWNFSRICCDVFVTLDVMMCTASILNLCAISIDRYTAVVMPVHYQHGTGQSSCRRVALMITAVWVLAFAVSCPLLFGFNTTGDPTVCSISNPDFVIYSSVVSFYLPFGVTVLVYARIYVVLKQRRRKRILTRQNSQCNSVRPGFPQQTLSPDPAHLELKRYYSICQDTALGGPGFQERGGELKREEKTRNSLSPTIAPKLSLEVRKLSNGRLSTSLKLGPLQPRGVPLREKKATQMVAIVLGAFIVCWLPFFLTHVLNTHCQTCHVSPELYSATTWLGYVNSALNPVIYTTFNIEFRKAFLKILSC

[8] = target: T4, 5-hydroxytryptamine receptor 2C (Homo sapiens) (UniProt P28335); assay: Percent inhibition (at 1 uM) against 5-hydroxytryptamine 2C receptor
T4 sequence (whole entry): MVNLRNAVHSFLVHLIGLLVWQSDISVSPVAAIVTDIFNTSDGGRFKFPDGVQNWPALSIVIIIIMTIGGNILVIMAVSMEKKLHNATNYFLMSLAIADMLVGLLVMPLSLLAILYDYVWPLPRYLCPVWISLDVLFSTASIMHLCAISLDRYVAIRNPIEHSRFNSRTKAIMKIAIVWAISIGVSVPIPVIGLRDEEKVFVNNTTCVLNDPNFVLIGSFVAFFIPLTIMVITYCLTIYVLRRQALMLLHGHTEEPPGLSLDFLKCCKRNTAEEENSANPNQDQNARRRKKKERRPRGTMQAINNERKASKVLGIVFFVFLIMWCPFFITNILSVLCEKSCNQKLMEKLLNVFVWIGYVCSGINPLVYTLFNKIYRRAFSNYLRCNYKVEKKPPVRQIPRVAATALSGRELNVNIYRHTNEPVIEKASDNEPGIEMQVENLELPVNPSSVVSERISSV

[9] = target: 5-hydroxytryptamine receptor 6 (Homo sapiens, UniProt P50406); assay: Compound was tested for its binding affinity towards 5-hydroxytryptamine 6 receptor
Sequence of 5-hydroxytryptamine receptor 6 (P50406 whole entry): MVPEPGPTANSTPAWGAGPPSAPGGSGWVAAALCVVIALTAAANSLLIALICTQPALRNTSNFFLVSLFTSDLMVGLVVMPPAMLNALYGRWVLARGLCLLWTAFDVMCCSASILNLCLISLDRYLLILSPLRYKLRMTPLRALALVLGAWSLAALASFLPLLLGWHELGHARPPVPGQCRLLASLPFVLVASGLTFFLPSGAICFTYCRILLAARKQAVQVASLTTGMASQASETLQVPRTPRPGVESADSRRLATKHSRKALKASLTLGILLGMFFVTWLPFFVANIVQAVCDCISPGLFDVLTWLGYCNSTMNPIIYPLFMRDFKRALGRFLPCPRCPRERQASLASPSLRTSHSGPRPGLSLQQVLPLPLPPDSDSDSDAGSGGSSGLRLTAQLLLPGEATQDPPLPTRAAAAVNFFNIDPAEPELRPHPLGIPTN

[10] = target: 5-hydroxytryptamine receptor 1D (Homo sapiens) (UniProt P28221); assay: Percent inhibition (at 1 uM) against 5-hydroxytryptamine 1D receptor
Sequence of 5-hydroxytryptamine receptor 1D (Homo sapiens) (P28221 whole entry): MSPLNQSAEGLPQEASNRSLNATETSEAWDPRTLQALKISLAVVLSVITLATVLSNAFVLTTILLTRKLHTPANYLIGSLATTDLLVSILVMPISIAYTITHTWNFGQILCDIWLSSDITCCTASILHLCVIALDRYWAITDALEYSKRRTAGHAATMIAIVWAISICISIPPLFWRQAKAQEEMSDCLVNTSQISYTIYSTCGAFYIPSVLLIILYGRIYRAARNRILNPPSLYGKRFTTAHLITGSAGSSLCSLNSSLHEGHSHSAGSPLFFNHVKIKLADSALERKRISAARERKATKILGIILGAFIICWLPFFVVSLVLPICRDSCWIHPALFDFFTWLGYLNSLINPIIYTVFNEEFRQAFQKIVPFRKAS

[11] = target: 5-hydroxytryptamine receptor 1B (Homo sapiens) (UniProt P28222); assay: Percent inhibition (at 1 uM) against 5-hydroxytryptamine 1B receptor
Sequence of 5-hydroxytryptamine receptor 1B (Homo sapiens) (P28222 whole entry): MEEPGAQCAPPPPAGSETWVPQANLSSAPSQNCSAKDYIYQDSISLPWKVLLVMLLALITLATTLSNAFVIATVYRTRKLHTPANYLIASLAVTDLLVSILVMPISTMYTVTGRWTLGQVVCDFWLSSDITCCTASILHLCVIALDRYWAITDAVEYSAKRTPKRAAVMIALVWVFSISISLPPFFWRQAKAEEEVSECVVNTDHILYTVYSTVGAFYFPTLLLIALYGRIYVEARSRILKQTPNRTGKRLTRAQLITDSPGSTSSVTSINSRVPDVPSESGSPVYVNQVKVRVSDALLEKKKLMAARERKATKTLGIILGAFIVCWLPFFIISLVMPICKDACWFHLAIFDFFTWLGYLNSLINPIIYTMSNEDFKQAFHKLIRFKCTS

[12] = target: T5, 5-hydroxytryptamine receptor 1A (Homo sapiens) (UniProt P08908); assay: Percent inhibition (at 1 uM) against 5-hydroxytryptamine 1A receptor
T5 sequence (whole entry): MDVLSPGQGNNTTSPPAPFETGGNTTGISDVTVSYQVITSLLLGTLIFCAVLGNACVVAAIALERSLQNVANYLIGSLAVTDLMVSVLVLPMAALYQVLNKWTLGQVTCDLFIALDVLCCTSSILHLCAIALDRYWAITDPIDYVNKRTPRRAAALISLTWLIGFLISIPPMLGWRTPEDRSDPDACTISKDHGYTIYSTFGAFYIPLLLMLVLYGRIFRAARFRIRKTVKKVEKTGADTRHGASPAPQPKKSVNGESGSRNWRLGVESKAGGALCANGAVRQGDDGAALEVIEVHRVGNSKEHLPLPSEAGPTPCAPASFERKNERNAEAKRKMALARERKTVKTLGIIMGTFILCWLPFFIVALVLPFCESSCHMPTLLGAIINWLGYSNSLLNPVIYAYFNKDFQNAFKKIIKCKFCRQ

[13] = target: D(1B) dopamine receptor (Homo sapiens) (UniProt P21918); assay: Percent inhibition (at 1 uM) against dopamine D5 receptor
Sequence of D(1B) dopamine receptor (Homo sapiens) (P21918 whole entry): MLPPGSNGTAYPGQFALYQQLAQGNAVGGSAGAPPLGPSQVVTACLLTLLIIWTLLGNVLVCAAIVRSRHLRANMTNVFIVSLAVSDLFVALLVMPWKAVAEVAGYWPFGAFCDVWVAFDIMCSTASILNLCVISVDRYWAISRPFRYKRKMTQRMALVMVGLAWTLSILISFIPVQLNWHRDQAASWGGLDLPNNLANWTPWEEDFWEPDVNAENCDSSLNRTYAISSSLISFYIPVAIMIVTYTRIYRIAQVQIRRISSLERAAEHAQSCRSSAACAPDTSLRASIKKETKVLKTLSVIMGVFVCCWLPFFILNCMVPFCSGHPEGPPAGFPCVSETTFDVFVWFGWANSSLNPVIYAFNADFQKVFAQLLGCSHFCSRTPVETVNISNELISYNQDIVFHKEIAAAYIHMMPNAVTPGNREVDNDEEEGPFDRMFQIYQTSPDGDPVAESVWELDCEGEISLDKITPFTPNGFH

[14] = target: 5-hydroxytryptamine receptor 2A (Homo sapiens) (UniProt P28223); assay: Percent inhibition (at 1 uM) against 5-hydroxytryptamine 2A receptor
Sequence of 5-hydroxytryptamine receptor 2A (Homo sapiens) (P28223 whole entry): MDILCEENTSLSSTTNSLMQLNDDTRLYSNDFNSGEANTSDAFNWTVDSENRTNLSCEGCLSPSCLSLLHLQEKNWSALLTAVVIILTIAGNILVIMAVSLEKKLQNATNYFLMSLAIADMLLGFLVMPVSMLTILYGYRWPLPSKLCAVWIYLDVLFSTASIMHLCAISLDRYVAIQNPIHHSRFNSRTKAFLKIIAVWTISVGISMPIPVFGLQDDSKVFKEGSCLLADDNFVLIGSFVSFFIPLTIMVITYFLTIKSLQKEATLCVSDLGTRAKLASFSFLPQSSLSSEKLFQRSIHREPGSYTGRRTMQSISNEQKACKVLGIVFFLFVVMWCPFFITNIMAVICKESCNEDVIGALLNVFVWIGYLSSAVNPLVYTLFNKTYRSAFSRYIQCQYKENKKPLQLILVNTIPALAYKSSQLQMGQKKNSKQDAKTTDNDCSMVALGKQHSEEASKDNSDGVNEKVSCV

[15] = target: D(2) dopamine receptor (Homo sapiens) (UniProt P14416); assay: Percent inhibition (at 1 uM) against Dopamine receptor D2
Sequence of D(2) dopamine receptor (Homo sapiens) (P14416 whole entry): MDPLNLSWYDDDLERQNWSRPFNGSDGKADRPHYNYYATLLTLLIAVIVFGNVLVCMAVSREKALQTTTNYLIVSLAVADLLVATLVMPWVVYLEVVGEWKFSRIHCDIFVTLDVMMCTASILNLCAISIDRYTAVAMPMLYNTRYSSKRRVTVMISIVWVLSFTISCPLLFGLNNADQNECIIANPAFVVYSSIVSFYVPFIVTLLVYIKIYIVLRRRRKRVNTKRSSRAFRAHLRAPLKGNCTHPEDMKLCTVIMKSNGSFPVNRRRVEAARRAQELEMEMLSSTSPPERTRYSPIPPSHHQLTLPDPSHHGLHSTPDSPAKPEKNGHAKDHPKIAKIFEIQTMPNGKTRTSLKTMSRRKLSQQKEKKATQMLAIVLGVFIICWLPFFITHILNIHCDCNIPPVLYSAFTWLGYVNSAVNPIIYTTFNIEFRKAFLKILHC

T1 sequence (P34969 whole entry): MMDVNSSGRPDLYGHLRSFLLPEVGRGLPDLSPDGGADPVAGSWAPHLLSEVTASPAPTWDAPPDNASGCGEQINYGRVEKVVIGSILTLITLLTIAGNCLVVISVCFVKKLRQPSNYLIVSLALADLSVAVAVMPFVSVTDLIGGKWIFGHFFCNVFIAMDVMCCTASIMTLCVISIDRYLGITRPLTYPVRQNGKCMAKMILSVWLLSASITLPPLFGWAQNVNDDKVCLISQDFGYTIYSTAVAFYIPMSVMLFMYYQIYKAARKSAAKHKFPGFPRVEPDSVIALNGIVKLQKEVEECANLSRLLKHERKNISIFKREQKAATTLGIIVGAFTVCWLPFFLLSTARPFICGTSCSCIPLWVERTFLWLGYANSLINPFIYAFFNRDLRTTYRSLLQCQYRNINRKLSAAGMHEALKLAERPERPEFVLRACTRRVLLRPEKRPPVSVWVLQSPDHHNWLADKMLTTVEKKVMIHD

SMILES	Ki [1] [nM]	inhibition [2] [%]	also measured
CC(C)N1CCCN(CCn2ccc3ccc(Br)cc32)CC1	14	92	–
Brc1ccc2ccn(CCN3CCCN4CCCCC4C3)c2c1 (centres undefined)	3	99	inhibition [3]: 2%; inhibition [4]: 4%; inhibition [5]: 35%; inhibition [6]: 0%; inhibition [7]: 27%; inhibition [8]: 26%; Ki [9]: 4070 nM; inhibition [10]: 0%; inhibition [11]: 0%; inhibition [12]: 1%; inhibition [13]: 17%; inhibition [14]: 20%; inhibition [15]: 15%
Brc1ccc2ccn(CCN3CCN4CCCCC4C3)c2c1 (centres undefined)	70	78	–
CN1CCCN(CCn2ccc3ccc(C(F)(F)F)cc32)CC1	23	89	–
CN1CCCN(CCn2ccc3ccc(N)cc32)CC1	–	0	–
Brc1ccc2ccn(CCN3CCCN(c4ccccc4)CC3)c2c1	–	18	–
CN1CCCN(CCn2ccc3cc(Br)ccc32)CC1	88	65	–
Brc1ccc2ccn(CCN3CCCN(C4CC4)CC3)c2c1	16	96	–
CC(C)CN1CCCN(CCn2ccc3ccc(Br)cc32)CC1	37	95	–
CN1CCCN(CCn2ccc3cccc(Br)c32)CC1	–	18	–
Brc1ccc2ccn(CCN3CCCN(CC4CC4)CC3)c2c1	9	95	–
CN1CCCN(CCn2ccc3c(Br)cccc32)CC1	–	33	–
COc1ccc2ccn(CCN3CCCN(C)CC3)c2c1	1570	50	–
Brc1ccc2ccn(CCN3CCNCC3)c2c1	–	61	–
CN1CCCN(CCn2ccc3ccc(C(N)=O)cc32)CC1	–	33	–
Brc1cccc2ccn(CCN3CCN4CCCCC4C3)c12 (centres undefined)	–	13	–
Cc1ccc2ccn(CCN3CCCN(C)CC3)c2c1	125	62	–
CCc1ccc2ccn(CCN3CCCN(C)CC3)c2c1	166	66	–
CN1CCCN(CCn2ccc3ccc(O)cc32)CC1	–	28	–
CC1CN(CCn2ccc3ccc(Br)cc32)CCN1 (centres undefined)	–	52	–
Cc1cccc(S(=O)(=O)N(C)[C@H](C)CCN2CCC(C)CC2)c1 [SB-258719]	–	–	Ki ([1]; hek293): 32 nM
Brc1ccc2ccn(CCN3CCN4CCCC4C3)c2c1 (centres undefined)	–	72	–
C=C(C)c1ccc2ccn(CCN3CCCN(C)CC3)c2c1	70	72	–
CC1CN(CCn2ccc3ccc(Br)cc32)CC(C)N1 (centres undefined)	–	26	–
